# Assay outcomes (PubChem)
# Cl transport mod: modulators of human KCC2 chloride dependent transport; B-score of Tl+ flux slope (higher = more flux/activation; lower = inhibition) at 10 µM; KCC2 cells, thallium flux FluoZin-2 fluorescence; Q9H2X9; 2.2% of 190,000 active;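 active = thallium flux slope and its plate-corrected score both differing from the plate sample mean at a set confidence after two filtering rounds, in either direction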;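 also: slope of fluorescence scaled to starting intensity during 10 to 20 s after thallium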
# KCNQ1 pot: potentiators or activators of human KCNQ1 potassium channel; CHO-K1 KCNQ1, thallium flux FluxOR fluorescence; active compounds read high; B-score at 10 µM; 0.35% of 310,000 active;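 active = fluorescence ratio B-score, a plate-corrected score, at least three library SD, with initial intensity B-score within 5 SD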
#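 Medium – assay buffer, equal DMSO in all wells · Material – CHO-K1 cell line with stable KCNQ1 potassium channel expression · Signal – kinetic FluxOR thallium fluorescence, 10-s 1-Hz baseline, 110-s post-stimulus read · Compound – single concentration per compound, DMSO matched to controls · Schedule – 37 °C overnight plating, 90-min dark dye load, 20-min compound pretreatment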
# SUMO Mot1 rescue: SUMOylation pathway inhibition by Mot1-301 growth rescue; S. cerevisiae Mot1-301 growth rescue, ATP luminescence, 38.5C; percent above DMSO median, 100 means doubled; growth rescue, % at 18.8 µM; 1% of 320,000 active; AID 2716;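 active = every valid replicate shows activation above 250% relative to neutral control wells; inactive = the rest, any valid replicate at or below 250%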;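 also: OY570 slx delta 5 strain wells were the positive control but not used for scaling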
# AI-2 QS mod: modulators of Vibrio harveyi AI-2 quorum sensing system. activity change, % at 7.5 µM. AID 2094. Vibrio harveyi JMH597 AI-2 luminescence/OD600 ratio, 9 h; active compounds read low; strain lacks LuxN and CqsS sensors; 0 = neutral-control median. 0.4% of 300,000 active; in the data active = activity change below about -75%, passing the limit was not always enough; inconclusive = no clear call, values can overlap the other calls;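 also: luminescence divided by OD600 gain over 9 h not by final OD600 alone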
# KCNQ1 block: inhibitors of human KCNQ1 potassium channel | P51787 | CHO-K1 KCNQ1, FluxOR thallium flux fluorescence; active compounds read high | B-score at 10 µM | 1.3% of 310,000 active | AID 2642;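 active = compounds whose thallium flux B-score, printed positive for inhibition, exceeds three library SD while starting fluorescence stays within three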;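 also: channel opened by potassium depolarization with thallium stimulus after 20 min compound exposure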
# hERG rescue: compounds protecting human hERG from proarrhythmic drug block. Q12809. 0.51% of 310,000 active. AID 1511. activation (rescue from dofetilide block), less the hit threshold, % at 10 µM. CHO-hERG, FluxOR thallium flux, dofetilide IC70 present;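 active = activation above the mean of controls blocked by dofetilide plus 5 SD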;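 also: thallium influx through hERG after potassium depolarization seen as dye fluorescence rise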
# KCC2 sec1: KCC2 (human) modulation, secondary assay; 15% of 3,700 active; HEK293-KCC2, thallium flux, FluoZin2 fluorescence; active compounds read high; AID 1713; shares compounds with Cl transport mod; normalised thallium flux (F/F0 slope) at 10 µM;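 active = thallium flux slope above the same plate's solvent-only control mean plus 3 SD; inconclusive = the two replicate wells disagree; inactive = no significant difference from solvent-only control wells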
# KCC2 bumet counter: thallium flux persisting under bumetanide in KCC2 cells, counter-screen secondary assay; 49% of 3,700 active; HEK293-KCC2 + bumetanide/ouabain, thallium flux FluoZin2; active compounds read high; shares compounds with Cl transport mod; normalized thallium flux at 10 µM;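 active = thallium entry rate above the same plate's blocked-transporter control wells by more than 3 SD; inconclusive = the two repeat wells disagree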;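 also: raw slope of fluorescence over initial fluorescence between 10 and 20 s after thallium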
# KCC2 sec2: confirmation of human KCC2 transport modulators; shares compounds with Cl transport mod; HEK293-KCC2, thallium flux FluoZin2 fluorescence; actives lie on both sides; F/F0 rise rate, 10–20 s post-thallium; normalized thallium flux at 10 µM; 23% of 3,700 active; AID 1715;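 active = thallium flux slope more than 3 SD above or below the plate's solvent-only control mean, mostly below; inconclusive = the two repeat wells disagreed; inactive = no significant shift from solvent-only controls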;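 also: raw slope with 0.1% DMSO as baseline and bumetanide as block control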
# HEK293 Tl flux: parental HEK flux effect, counter-screen | HEK293 parental cells, thallium flux FluoZin2, ouabain; baseline-ratio fluorescence slope, 10–20 s after thallium | thallium flux rate (normalised fluorescence) at 10 µM | shares compounds with Cl transport mod | 46% of 3,700 active | AID 1716;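 active = thallium flux rate significantly above the same plate's solvent-only control wells, beyond their mean plus 3 SD; inconclusive = the two replicate wells gave conflicting results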
# KCC2 ouabain: modulates human KCC2 on retest with ouabain; 48% of 3,700 active; HEK293-KCC2, thallium flux FluoZin2 fluorescence; bidirectional: low = inhibitor, high = activator; raw Tl+ flux slope (below DMSO = inhibition, above = activation) at 10 µM; AID 1717; shares compounds with Cl transport mod;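 active = thallium flux slope beyond 3 SD from same-plate DMSO control mean in most replicates, usually higher, sometimes lower; inconclusive = repeat tests gave conflicting results; inactive = no significant difference from controls in most replicates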;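 also: slope of initial-normalized fluorescence between seconds 10 and 20 after thallium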
# HEK counter2: acts in parental HEK cells, second KCC2 counter-screen | shares compounds with Cl transport mod | HEK293 parental, thallium flux FluoZin-2 fluorescence slope | thallium flux slope at 10 µM | 33% of 3,700 active;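 active = thallium flux slope above the same plate's solvent-control mean plus 3 SD in both duplicate wells; inconclusive = duplicate wells that disagreed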;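 also: run without ouabain in cells lacking the KCC2 cotransporter; slope of fluorescence scaled to its starting value between 10 and 20 s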
# Active calls of the source: *; i = inactive; ? = inconclusive; · = no result given. Only some compounds are listed: those with a hit (about 4.2% of all), similar ones and a draw of the others.
SMILES,Cl transport mod,KCNQ1 pot,SUMO Mot1 rescue,AI-2 QS mod,KCNQ1 block,hERG rescue,KCC2 sec1,KCC2 bumet counter,KCC2 sec2,HEK293 Tl flux,KCC2 ouabain,HEK counter2
CC(=O)c1ccc(OCCOc2ccc(Cl)c3cccnc23)cc1,-1.55,i,-34.9,36.7,i,-3.0,·,·,·,·,·,·
O=C(C1CC1)N1CCc2cc(S(=O)(=O)NCCCN3CCCCC3)ccc21,·,i,-8.4,21.1,i,-6.6,·,·,·,·,·,·
CC(C)NC(=O)c1onc(CSc2ccc(Cl)cc2)c1C(=O)NC(C)C,2.39*,i,4.2,18.4,i,-8.5,0.0066,0.00453,0.0272,0.00717,0.017,0.0101
O=C1C2Sc3[nH]c(=O)sc3C(c3ccccc3)C2C(=O)N1c1ccccc1 (configuration not stated),-11.5*,i,249.8,10.6,i,-9.1,?,0.00517,0.0174*,0.00869,?,0.0115
O=S1(=O)N=C(N2CCN(Cc3ccccc3)CC2)c2ccccc21,-5.95*,i,-4.4,19.9,i,-11.7,0.00655,0.00439,0.0242*,0.008,?,0.0106
O=C(NC(=S)Nc1ccccc1N1CCOCC1)c1ccc(-c2ccccc2F)o1,15.1*,13*,-8.0,11.4,i,-5.3,0.0112,0.0283*,0.0369,0.0336*,0.0307*,0.0122
Cc1ccc(NC(=S)NNC(=O)c2ccccc2OC(F)F)cc1,8.35*,i,7.8,21.6,i,-8.1,0.0115,0.0219*,0.0332,0.0182*,0.028*,0.0133*
COc1cc(Cl)c(S(=O)(=O)N2CCCC2)cc1Cl,-0.771,i,-0.1,13.7,i,-6.7,·,·,·,·,·,·
CCc1nn(CCCC(=O)N2CCc3ccccc3C2)c(=O)c2cc3occc3n12,-5.84*,i,5.4,2.6,i,-10.9,0.0075,0.00602,0.0305,0.00624,0.0143*,0.0102
Cc1cccc(C(=O)Nc2nnc(-c3ccncc3)o2)c1,0.701,i,14.1,33.1,i,-7.6,·,·,·,·,·,·
O=C(O)c1ccccc1Sc1ncnc2sc3c(c12)CCC3,-1.26,i,-4.2,7.8,i,-10.4,·,·,·,·,·,·
CC1(C)CC(c2nc(-c3ccc(Br)cc3)cs2)CCS1 (configuration not stated),-0.152,i,1.5,9.8,i,-9.8,·,·,·,·,·,·
Oc1ccccc1/C=N/NC(=S)NC1CC2CCC1C2 (configuration not stated),14.8*,i,-20.2,13.4,i,-8.1,0.00974,0.0371*,0.0283,0.0158*,0.0304*,?
CC(C)(C)NC(=S)N/N=C/c1c(Cl)cccc1Cl,7.77*,i,1.1,7.3,i,-3.7,0.00754,0.00937*,0.0301,0.0118*,0.0218,0.0129*
O=c1oc2cc(Oc3ccc(C(F)(F)F)cc3[N+](=O)[O-])ccc2c2c1CCC2,0.476,i,4.2,13.0,i,-7.2,·,·,·,·,·,·
O=C(Nc1nnc(C2=COCCO2)o1)c1ccc(F)cc1,·,i,178.0,29.3,i,-1.9,·,·,·,·,·,·
O=C(O)C1Nc2c(O)cc(Cl)c([N+](=O)[O-])c2C2C=CCC12 (configuration not stated),-1.56,i,-7.8,54.5,i,-6.0,·,·,·,·,·,·
CC(C)C(=O)Nc1ncc(C(F)(F)F)cc1Cl,0.13,i,-16.6,6.3,i,-8.4,·,·,·,·,·,·
CN1/C(=C\C(=O)COc2ccc3c(c2)OCO3)C(C)(C)c2ccccc21,-3.99*,i,0.2,7.3,i,-16.3,0.00827,0.00465,0.0248*,0.00642,?,0.00999
CCCCCn1c(CNC(=O)CCC)nc2ccccc21,-4.64*,i,3.9,3.0,i,-3.7,0.00602,0.00392,0.0319,0.0069,0.0181,?
COc1ccc(NC(=O)c2nc3ccccc3s2)cc1,1.03,i,-15.9,2.2,i,-6.5,·,·,·,·,·,·
O=C(COc1ccc(Cl)cc1)NNC(=O)c1ccccn1,4.44*,i,-12.8,1.0,i,-11.2,0.01,0.0191*,0.0338,0.0113*,0.0245,?
CCC(C)(C)n1nnnc1C(c1ccc(O)c(OC)c1)N1CCN(c2nc3ccccc3s2)CC1 (configuration not stated),-4.29*,i,9.0,24.0,i,-9.0,0.00798,0.00466,0.0228*,0.00701,0.0164*,0.00998
Cc1ccccc1OCc1n[nH]c(=S)n1Cc1ccccc1,6.07*,i,53.7,9.5,i,-1.9,0.00754,0.0288*,0.0407*,0.0241*,0.0299*,0.0307*
O=C(NC(=S)Nc1ccccc1N1CCCCC1)c1ccccc1,11.9*,i,9.4,11.4,i,-4.8,0.00635,0.0228*,0.0338,0.0112*,0.0277*,?
SMILES,Cl transport mod,KCNQ1 pot,SUMO Mot1 rescue,AI-2 QS mod,KCNQ1 block,hERG rescue,KCC2 sec1,KCC2 bumet counter,KCC2 sec2,HEK293 Tl flux,KCC2 ouabain,HEK counter2
Cc1onc(-c2ccccc2)c1C(=O)NNC(=O)c1ccccc1O,·,i,7.0,-2.5,i,-25.4,·,·,·,·,·,·
O=C(Nc1cccc(Cl)c1)c1cc(S(=O)(=O)N2CCOCC2)cs1,·,i,-2.2,21.6,i,-12.3,·,·,·,·,·,·
Nc1ccc(C(=O)Nc2nc3ccccc3s2)cc1,-3.62*,i,-4.8,11.3,i,-3.2,0.00815,0.00652,0.0327,0.00759,0.0186,0.0105
COc1ccc(N/C=C/c2nc(SC)nnc2C)cc1,-2.96*,i,-0.2,66.9,i,-11.2,0.00681,0.0022*,0.0238*,0.004*,0.012*,0.00771*
CN1c2ccccc2Oc2nnc(N3CCN(Cc4ccccc4)CC3)cc21,-4*,i,5.0,12.4,i,-18.0,0.0053,?,0.0212*,0.00651,?,0.0109
NS(=O)(=O)c1ccc(N=Nc2c[nH]c(=O)c(O)c2)cc1,0.93,i,-12.5,19.7,i,-11.1,·,·,·,·,·,·
